Laboratory results: PMC4377730 (Theranostics, 2015)

Test: [18F]FDG-PET in patients
Type: in vivo, human
Outline: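 Patients fasted 6 h, and blood glucose was checked just before injection to be below 150 mg/dL. They received 300-500 MBq [18F]FDG, with PET/CT started 90 min p.i. at 2 min per bed position. A low-dose CT (120 […], 20 mAs) in shallow inspiration provided attenuation correction. Emission data were corrected for randoms, dead time, scatter and attenuation. Read-outs were SUVmean/SUVmax.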

[1] = NSCLC lesion, patient with T-cell lymphoma and NSCLC
[2] = bone marrow (BM), patient with multiple myeloma
[3] = hottest lesion in the 5th rib left, patient with multiple myeloma
[4] = lymphoma lesion, patient with T-cell lymphoma and NSCLC
[5] = nodal lesions, patient with chronic lymphocytic leukemia and suspected transformation into aggressive B-cell lymphoma

## O=C[C@H]([18F])[C@@H](O)[C@H](O)[C@H](O)CO [[^18F]FDG, 2-[^18F]Fluoro-2-desoxyglucose]
[1]
  SUVmax: 38.57
  SUVmean: 26.36
[2]
  SUVmax: 6.24
  SUVmean: 3.77
[3]
  SUVmax: 8.06
  SUVmean: 5.23
[4]
  SUVmax: 50.91
  SUVmean: 29.82
[5]
  SUVmax: 5.94
  SUVmean: 3.66
